PMC11068522 (International Journal for Parasitology: Drugs and Drug …, 2024)
pIC50: −log10 of the molar value. Like-named read-outs stand apart in the source and are kept apart here.

Columns and labels:
[1] = test system: intraerythrocytic stage P. falciparum (strain 3D7); assay: In vitro antiplasmodial SYBR Green I-based fluorescence assay, 96 h, strain 3D7; format: cell-based, Plasmodium falciparum; details: for pIC50: 96 h; for inhibition: 3D7, read-out: inhibition of parasite proliferation at the single (highest) concentration tested
How it was run: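 Synchronous ring-stage parasites in O+ erythrocytes, 0.5% parasitemia and 1% hematocrit, in RPMI 1640 with HEPES, Glutamax, 11 mM glucose, 200 μM hypoxanthine, gentamicin and 0.6% Albumax II. […] Frozen at −80 °C, then SYBR Safe lysis (20 mM Tris pH 7.5, EDTA, saponin, Triton X-100). Fluorescence as % of untreated control; IC50 from four-parameter fit, mean ± SEM, n = 3.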

[2] = Solubility in DMSO; format: physicochemical; details: other compounds dissolved to 200 mM; these dissolved to between 10 and 100 mM
[3] = test system: β-hematin formation; assay: Detergent mediated β-hematin assay; format: biochemical; details: cell-free detergent mediated assay; Fig. S4
[4] = test system: [Na^+]cyt of isolated trophozoite-stage 3D7 parasites (PfATP4); assay: Cytosolic Na+ measurements; format: cell-based, Plasmodium falciparum; details: isolated 3D7 trophozoites; 13i 1 μM and 10 μM, cipargamin 50 nM; final 85–90 min
How it was run: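 Saponin-freed trophozoite-stage 3D7 parasites loaded with SBFI, in 96-well plates at 37 °C in saline (125 mM NaCl, 5 mM KCl, 1 mM MgCl2, 20 mM glucose, 25 mM HEPES, pH 7.1). Controls: DMSO solvent (0.1–0.2% v/v) and a PfATP4-inhibitor positive control. Final [Na+]cyt averaged over 85–90 min of exposure. Three independent experiments on separate days, mean + SEM, Dunnett's test versus DMSO.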

[5] = Plasmodium falciparum, 3D7, 96 h, read-out: IC50 (P. falciparum proliferation), strain 3D7

SMILES | pIC50 [1, 5] | inhibition ([1]; Plasmodium falciparum) [%] | also measured
COc1cc(C)ccc1NC(=O)c1nccc2ccccc12 [Compound 12a] | 4.16 | – | solubility in DMSO [2]: lower solubility
COc1cc(C)ccc1NC(=O)c1ccc2ccccc2c1 [Compound 12b] | 4.42 | – | effect on β-hematin formation [3]: none
COc1cc(C)ccc1NC(=O)c1cnc2ccccc2c1 [Compound 12c] | 4.21 | – | –
COc1cc(C)ccc1NC(=O)c1nccc2ccccc12.Cl [Compound 12j] | – | – | reduction of antiplasmodial activity relative to 12a ([1]; compared with isoquinoline carboxamide 12a, strain 3D7): about 2 fold; pIC50 ([1]; read-out: IC50 (P. falciparum proliferation), strain 3D7): 3.87
COc1cc(C)ccc1NC(=S)c1nccc2ccccc12 [Compound 13a] | – | < 50 | inhibition of proliferation of P. falciparum ([1]; at concentrations up to 200 μM, strain 3D7): ≤ 50%
COc1cc(C)ccc1NC(=S)c1ccc2ccccc2c1 [Compound 13b] | 4.64 | > 50 | effect on β-hematin formation [3]: none
COc1cc(C)ccc1NC(=S)c1cnc2ccccc2c1 [Compound 13c] | 4.21 | > 50 | solubility in DMSO [2]: lower solubility
S=C(Nc1ccccc1)c1nccc2ccccc12 [Compound 13d] | – | < 50 | –
S=C(Nc1ccccc1)c1cccnc1 [Compound 13h] | – | < 50 | –
CCN(CC)CCCC(C)Nc1ccnc2cc(Cl)ccc12 (stereo not shown) [chloroquine, Chloroquine, reference compound] | – | – | effect on β-hematin formation [3]: inhibited
C[C@H]1Cc2c([nH]c3cc(Cl)c(F)cc23)[C@@]2(N1)C(=O)Nc1ccc(Cl)cc12 [cipargamin] | – | – | effect on [Na^+]cyt [4]: significant increase
